Experimental data reported in ChEMBL document CHEMBL1124381, “Studies on angiotensin converting enzyme inhibitors. 4. Synthesis and angiotensin converting enzyme inhibitory activities of 3-acyl-1-alkyl-2-oxoimidazolidine-4-carboxylic acid derivatives” (J Med Chem, 1989).
Values joined by “and” are separate entries in the source; they are usually repeats but may differ in a detail not shown here. Identical values can stand only once.

Columns and labels:
Rattus norvegicus [1] = test: Maximum inhibitory effect on Angiotensin I induced pressor responses in anesthetized normotensive rats with 10 ug/kg dose of compound given intra venously; assay type: functional
Rattus norvegicus [2] = test: Maximum inhibitory effect of on Angiotensin I induced pressor responses in anesthetized normotensive rats with 1.0 mg/Kg dose of compound given perorally; assay type: functional; conditions: po
Procedure, shortened: (§1)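 Male Wistar slc rats, 300-400 g, anesthetized, fasted 18-20 h. Drug given orally in distilled water once a constant angiotensin I pressor rise was confirmed. […] ID50 from a linear regression curve. Maximum inhibition reported.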

Rattus norvegicus [3] = test: Initial systolic blood pressure in spontaneously hypertensive rats after administration of 5 mg/kg of compound perorally; assay type: functional, Artery; conditions: route oral
Procedure, shortened: (§2)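 Male NCrj SHRs, 18-22 weeks old, about 350 g, baseline systolic pressure 180-200 mmHg, fasted 18-20 h. Drug given orally in distilled water at 1, 2, 5 or 10 mg/kg; vehicle 4 mL/kg. Systolic pressure by tail plethysmograph. Initial value, maximum, time of maximum, change and duration of significant fall recorded; mean ± SE.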

Rattus norvegicus [4] = test: Initial systolic blood pressure in spontaneously hypertensive rats after administration of 10 mg/kg of compound perorally; assay type: functional, Artery; conditions: route oral; procedure, shortened: as §2
Rattus norvegicus [5] = species: Rattus norvegicus; test: Change in systolic blood pressure; assay type: functional, Artery; procedure, shortened: as §2
Rattus norvegicus [6] = species: Rattus norvegicus; test: The duration time of the hypotensive effect showing statistically significant difference from initial value was determined; assay type: functional; procedure, shortened: as §2
Rattus norvegicus [7] = test: Initial systolic blood pressure in spontaneously hypertensive rats after administration of 2 mg/kg of compound perorally; assay type: functional, Artery; conditions: route oral; procedure, shortened: as §2
Rattus norvegicus [8] = species: Rattus norvegicus; test: Inhibitory effect of on Angiotensin I induced pressor responses in normotensive rats when given perorally; assay type: functional; conditions: po, read-out: ID50 (the source's name); procedure, shortened: as §1
Rattus norvegicus [9] = test: Initial systolic blood pressure in spontaneously hypertensive rats after administration of 1 mg/kg of compound perorally; assay type: functional, Artery; conditions: route oral; procedure, shortened: as §2
Rattus norvegicus [10] = test: The time required for the maximal fall in blood pressure after administration of the compound; assay type: functional; procedure, shortened: as §2
Rattus norvegicus [11] = test: Maximum inhibitory effect of on Angiotensin I induced pressor responses in anesthetized normotensive rats with 0.2 mg/Kg dose of compound given perorally; assay type: functional; conditions: po; procedure, shortened: as §1
Rattus norvegicus [12] = test: Maximum inhibitory effect of on Angiotensin I induced pressor responses in anesthetized normotensive rats with 0.5 mg/Kg dose of compound given perorally; assay type: functional; conditions: po; procedure, shortened: as §1
Rattus norvegicus [13] = test: Maximum effect on systolic blood pressure in spontaneously hypertensive rats after administration of 10 mg/kg of compound perorally; assay type: functional, Artery; conditions: route oral; procedure, shortened: as §2
Rattus norvegicus [14] = test: Maximum effect on systolic blood pressure in spontaneously hypertensive rats after administration of 5 mg/kg of compound perorally; assay type: functional, Artery; conditions: route oral; procedure, shortened: as §2
Rattus norvegicus [15] = test: Maximum inhibitory effect on Angiotensin I induced pressor responses in anesthetized normotensive rats with 0.2 mg/Kg dose of compound given perorally; assay type: functional; conditions: po; procedure, shortened: as §1
Rattus norvegicus [16] = test: Maximum inhibitory effect on Angiotensin I induced pressor responses in anesthetized normotensive rats with 0.5 mg/Kg dose of compound given perorally; assay type: functional; conditions: po; procedure, shortened: as §1
Rattus norvegicus [17] = test: Maximum effect on systolic blood pressure in spontaneously hypertensive rats after administration of 1 mg/kg of compound perorally; assay type: functional, Artery; conditions: route oral; procedure, shortened: as §2
Rattus norvegicus [18] = test: Maximum inhibitory effect on Angiotensin I induced pressor responses in anesthetized normotensive rats with 1.0 mg/Kg dose of compound given perorally; assay type: functional; conditions: po; procedure, shortened: as §1
Rattus norvegicus [19] = species: Rattus norvegicus; test: Inhibitory effect on Angiotensin I induced pressor responses in normotensive rats when given perorally; assay type: functional; conditions: po, read-out: ID50 (the source's name); procedure, shortened: as §1
Rattus norvegicus [20] = test: Maximum effect on systolic blood pressure in spontaneously hypertensive rats after administration of 2 mg/kg of compound perorally; assay type: functional, Artery; conditions: route oral; procedure, shortened: as §2
Rattus norvegicus [21] = test: Maximum inhibitory effect on Angiotensin I induced pressor responses in anesthetized normotensive rats with 10 ug/kg dose of compound given intravenously; assay type: functional; conditions: iv

C[C@H](N[C@@H](CCc1ccccc1)C(=O)O)C(=O)N1C(=O)N(Cc2ccccc2)C[C@H]1C(=O)O
inhibition in vivo at 0.01 mg/kg (Rattus norvegicus [1]): 39%

CCCCCCCC[C@H](N[C@@H](C)C(=O)N1C(=O)N(C)C[C@H]1C(=O)O)C(=O)O
inhibition in vivo at 0.01 mg/kg (Rattus norvegicus [1]): 53.4% | inhibition in vivo at 1 mg/kg (Rattus norvegicus [2]): 18.4%

CCCCCCCC[C@H](N[C@@H](C)C(=O)N1C(=O)N(Cc2ccccc2)C[C@H]1C(=O)O)C(=O)O
inhibition in vivo at 0.01 mg/kg (Rattus norvegicus [1]): 41%

CCCCCCCC[C@H](N[C@@H](C)C(=O)N1C(=O)N(C)C[C@H]1C(=O)O)C(=O)OCC
inhibition in vivo at 1 mg/kg (Rattus norvegicus [2]): 56.2%

CCOC(=O)[C@H](CCc1ccccc1)N[C@@H](C)C(=O)N1C(=O)N(C)C[C@H]1C(=O)O
Systolic blood pressure (Rattus norvegicus [3]; 5 mg/kg): 191.4 mmHg and 164.3 mmHg | Systolic blood pressure (Rattus norvegicus [4]): 192 mmHg | Change (Rattus norvegicus [5]): -25 [middle of 4 runs] | Duration (Rattus norvegicus [6]): >9 h | Systolic blood pressure (Rattus norvegicus [7]; 2 mg/kg): 165.8 mmHg and 192.5 mmHg | ED50 (Rattus norvegicus [8]): 0.24 mg/kg | Systolic blood pressure (Rattus norvegicus [9]; 1 mg/kg): 190 mmHg and 190.8 mmHg | Time (Rattus norvegicus [10]): 3 h and 6 h | inhibition in vivo at 0.2 mg/kg (Rattus norvegicus [11]): 52% | inhibition in vivo at 0.5 mg/kg (Rattus norvegicus [12]): 62.7%

CCOC(=O)[C@H](CCc1ccccc1)N[C@@H](C)C(=O)N1CCC[C@H]1C(=O)O
Systolic blood pressure (Rattus norvegicus [3]): 190 mmHg | Systolic blood pressure (Rattus norvegicus [13]): 165 mmHg | Systolic blood pressure (Rattus norvegicus [4]): 193.3 mmHg | Change (Rattus norvegicus [5]): -23.3 [middle of 4 runs] | Duration (Rattus norvegicus [6]): >9 h | Systolic blood pressure (Rattus norvegicus [14]): 166.7 mmHg | Systolic blood pressure (Rattus norvegicus [7]): 192.9 mmHg | inhibition in vivo at 0.2 mg/kg (Rattus norvegicus [15]): 42.9% | Systolic blood pressure (Rattus norvegicus [9]): 190.8 mmHg | inhibition in vivo at 0.5 mg/kg (Rattus norvegicus [16]): 50.5% | Systolic blood pressure (Rattus norvegicus [17]): 178.3 mmHg | Time (Rattus norvegicus [10]): 3 h and 6 h | inhibition in vivo at 1 mg/kg (Rattus norvegicus [18]): 69.8% | ED50 (Rattus norvegicus [19]): 0.3 mg/kg | Systolic blood pressure (Rattus norvegicus [20]): 168.6 mmHg

C[C@H](N[C@@H](CCc1ccccc1)C(=O)O)C(=O)N1C(=O)N(C)C[C@H]1C(=O)O
inhibition in vivo at 0.01 mg/kg (Rattus norvegicus [1]): 62.4% | inhibition in vivo at 1 mg/kg (Rattus norvegicus [2]): 26.3% | inhibition in vivo at 0.2 mg/kg (Rattus norvegicus [11]): -7.2%

C[C@H](N[C@@H](CCc1ccccc1)C(=O)O)C(=O)N1CCC[C@H]1C(=O)O [ENALAPRILAT ANHYDROUS]
inhibition in vivo at 0.01 mg/kg (Rattus norvegicus [21]): 54.5%
